Data as given in ChEMBL document CHEMBL1800057, “Discovery of dual inducible/neuronal nitric oxide synthase (iNOS/nNOS) inhibitor development candidate 4-((2-cyclobutyl-1H-imidazo[4,5-b]pyrazin-1-yl)methyl)-7,8-difluoroquinolin-2(1H)-one (KD7332) part 2: identification of a novel, potent, and selective series of benzimidazole-quinolinone …” (J Med Chem, 2010).

Experiments:
Mus musculus [1] = test: Neurotoxicity in C57Bl/6j mouse assessed as inability to maintain equilibrium on rotarod up to 1000 mg/kg, po determined 1 to 3 hrs postdose by rotarod test; format: toxicity, organism-based; design: dose 1000 mg/kg, route oral; details: in vivo
How it was run: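 Male C57Bl/6j mice were acclimated to the rotarod at 4 rpm, then given two training sessions on an accelerating rod (4-40 rpm over 300 s). Only mice with latencies >60 s were kept. After oral dosing, latency to fall from the accelerating rod was recorded at 1, 2 and 3 h.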

Cytochrome P450 3A4 = Cytochrome P450 3A4 (Homo sapiens, UniProt P08684); test: Inhibition of human CYP3A4 at >100 uM; format: ADME
Cytochrome P450 3A4, sequence (P08684 whole entry): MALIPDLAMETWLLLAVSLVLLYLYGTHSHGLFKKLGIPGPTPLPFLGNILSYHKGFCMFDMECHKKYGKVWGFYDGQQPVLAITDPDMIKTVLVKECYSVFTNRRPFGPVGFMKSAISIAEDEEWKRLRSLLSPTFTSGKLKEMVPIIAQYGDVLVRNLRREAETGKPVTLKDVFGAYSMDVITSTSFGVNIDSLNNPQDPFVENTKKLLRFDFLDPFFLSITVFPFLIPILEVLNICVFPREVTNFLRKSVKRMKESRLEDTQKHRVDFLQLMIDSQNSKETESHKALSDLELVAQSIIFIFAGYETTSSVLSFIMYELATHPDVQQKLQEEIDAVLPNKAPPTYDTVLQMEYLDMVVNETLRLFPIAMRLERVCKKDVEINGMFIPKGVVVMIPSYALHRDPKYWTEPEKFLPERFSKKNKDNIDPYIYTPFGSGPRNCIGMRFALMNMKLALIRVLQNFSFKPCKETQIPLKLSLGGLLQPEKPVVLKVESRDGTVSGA

Cytochrome P450 2C19 = Cytochrome P450 2C19 (Homo sapiens, UniProt P33261); test: Inhibition of human CYP2C19 at >38 uM; format: ADME
Cytochrome P450 2C19, sequence (P33261 whole entry): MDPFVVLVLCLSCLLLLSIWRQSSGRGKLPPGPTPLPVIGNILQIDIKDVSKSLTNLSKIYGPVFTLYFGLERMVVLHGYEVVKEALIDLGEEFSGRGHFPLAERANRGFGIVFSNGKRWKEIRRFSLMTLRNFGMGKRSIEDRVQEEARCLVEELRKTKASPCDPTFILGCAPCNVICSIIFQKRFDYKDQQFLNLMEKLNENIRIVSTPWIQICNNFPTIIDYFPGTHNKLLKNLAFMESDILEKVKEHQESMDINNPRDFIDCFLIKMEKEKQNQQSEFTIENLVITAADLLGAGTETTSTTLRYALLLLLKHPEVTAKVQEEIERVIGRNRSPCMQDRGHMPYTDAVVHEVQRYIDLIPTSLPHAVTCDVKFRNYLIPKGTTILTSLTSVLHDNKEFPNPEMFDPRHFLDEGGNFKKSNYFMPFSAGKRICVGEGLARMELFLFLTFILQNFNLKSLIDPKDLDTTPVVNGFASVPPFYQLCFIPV

[2] = target: Voltage-gated inwardly rectifying potassium channel KCNH2 (Homo sapiens, UniProt Q12809); test: Inhibition of human ERG by patch clamp assay
Voltage-gated inwardly rectifying potassium channel KCNH2, sequence (Q12809 whole entry): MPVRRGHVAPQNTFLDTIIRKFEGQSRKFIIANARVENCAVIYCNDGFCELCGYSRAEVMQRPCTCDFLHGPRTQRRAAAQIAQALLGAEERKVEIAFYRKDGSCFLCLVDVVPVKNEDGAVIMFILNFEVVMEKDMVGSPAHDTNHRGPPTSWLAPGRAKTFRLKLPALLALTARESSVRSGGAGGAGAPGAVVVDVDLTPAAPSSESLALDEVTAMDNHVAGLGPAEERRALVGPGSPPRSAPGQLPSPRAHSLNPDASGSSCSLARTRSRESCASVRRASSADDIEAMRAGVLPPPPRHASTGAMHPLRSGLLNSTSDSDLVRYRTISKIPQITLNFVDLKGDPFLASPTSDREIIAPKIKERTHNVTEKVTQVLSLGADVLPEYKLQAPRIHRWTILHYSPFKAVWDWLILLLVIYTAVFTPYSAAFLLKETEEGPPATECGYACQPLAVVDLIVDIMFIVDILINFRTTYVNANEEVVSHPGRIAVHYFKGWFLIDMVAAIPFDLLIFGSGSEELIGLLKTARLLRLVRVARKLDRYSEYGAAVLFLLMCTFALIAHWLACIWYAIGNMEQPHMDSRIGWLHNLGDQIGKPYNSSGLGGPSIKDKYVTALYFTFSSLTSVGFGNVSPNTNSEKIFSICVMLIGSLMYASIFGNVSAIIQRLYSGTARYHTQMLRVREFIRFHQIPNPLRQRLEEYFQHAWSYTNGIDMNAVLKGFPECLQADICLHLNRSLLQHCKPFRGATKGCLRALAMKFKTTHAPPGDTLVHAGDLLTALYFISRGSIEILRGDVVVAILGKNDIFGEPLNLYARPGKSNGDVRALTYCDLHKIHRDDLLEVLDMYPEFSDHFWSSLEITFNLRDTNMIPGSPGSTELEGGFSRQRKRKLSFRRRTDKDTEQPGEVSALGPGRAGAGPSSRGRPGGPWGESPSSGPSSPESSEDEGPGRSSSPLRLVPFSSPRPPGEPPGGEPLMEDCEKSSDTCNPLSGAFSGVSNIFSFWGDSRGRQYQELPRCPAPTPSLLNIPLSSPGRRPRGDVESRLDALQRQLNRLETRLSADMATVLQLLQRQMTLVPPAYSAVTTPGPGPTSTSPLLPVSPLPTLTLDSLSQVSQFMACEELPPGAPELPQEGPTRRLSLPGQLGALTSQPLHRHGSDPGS

Mus musculus [3] = test: Antinociceptive activity against formalin-induced pain in mouse assessed as attenuation of nocifensive phase 2 behaviors during phase 2 (25 to 45 mins post formalin injection) administered via oral gavage 30 mins before to formalin challenge; format: functional
How it was run: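 Mice were given compound by oral gavage in PEG/Tween 80/PVP + CMC vehicle 30 min before 20 μL of 5% formalin was injected into the left hind paw. Paw flinching, licking and biting were timed in 5 min bins by a single observer. Read-out was time in nociceptive behaviour at 25-45 min. Mean ± SE, n = 5-6, one-way ANOVA with post hoc tests.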

Brain = test: Drug uptake in rat brain by microdialysis relative to compound plasma level; format: ADME, tissue-based; details: in vivo
Homo sapiens [4] = species: Homo sapiens; test: Ratio of IC50 for human eNOS to EC50 for human iNOS
Homo sapiens [5] = species: Homo sapiens; test: Ratio of IC50 for human nNOS to EC50 for human iNOS
[6] = target: T1, Nitric oxide synthase 3 (Homo sapiens) (UniProt P29474); test: Inhibition of human eNOS expressed in HEK293 cells assessed as inhibition A23187 induced nitric oxide production at 100 uM incubated for 24 hrs measured after 18 hrs of […] challenge using 2,3-diaminonaphthalene by fluorescence assay; format: cell-based
T1 sequence (whole entry): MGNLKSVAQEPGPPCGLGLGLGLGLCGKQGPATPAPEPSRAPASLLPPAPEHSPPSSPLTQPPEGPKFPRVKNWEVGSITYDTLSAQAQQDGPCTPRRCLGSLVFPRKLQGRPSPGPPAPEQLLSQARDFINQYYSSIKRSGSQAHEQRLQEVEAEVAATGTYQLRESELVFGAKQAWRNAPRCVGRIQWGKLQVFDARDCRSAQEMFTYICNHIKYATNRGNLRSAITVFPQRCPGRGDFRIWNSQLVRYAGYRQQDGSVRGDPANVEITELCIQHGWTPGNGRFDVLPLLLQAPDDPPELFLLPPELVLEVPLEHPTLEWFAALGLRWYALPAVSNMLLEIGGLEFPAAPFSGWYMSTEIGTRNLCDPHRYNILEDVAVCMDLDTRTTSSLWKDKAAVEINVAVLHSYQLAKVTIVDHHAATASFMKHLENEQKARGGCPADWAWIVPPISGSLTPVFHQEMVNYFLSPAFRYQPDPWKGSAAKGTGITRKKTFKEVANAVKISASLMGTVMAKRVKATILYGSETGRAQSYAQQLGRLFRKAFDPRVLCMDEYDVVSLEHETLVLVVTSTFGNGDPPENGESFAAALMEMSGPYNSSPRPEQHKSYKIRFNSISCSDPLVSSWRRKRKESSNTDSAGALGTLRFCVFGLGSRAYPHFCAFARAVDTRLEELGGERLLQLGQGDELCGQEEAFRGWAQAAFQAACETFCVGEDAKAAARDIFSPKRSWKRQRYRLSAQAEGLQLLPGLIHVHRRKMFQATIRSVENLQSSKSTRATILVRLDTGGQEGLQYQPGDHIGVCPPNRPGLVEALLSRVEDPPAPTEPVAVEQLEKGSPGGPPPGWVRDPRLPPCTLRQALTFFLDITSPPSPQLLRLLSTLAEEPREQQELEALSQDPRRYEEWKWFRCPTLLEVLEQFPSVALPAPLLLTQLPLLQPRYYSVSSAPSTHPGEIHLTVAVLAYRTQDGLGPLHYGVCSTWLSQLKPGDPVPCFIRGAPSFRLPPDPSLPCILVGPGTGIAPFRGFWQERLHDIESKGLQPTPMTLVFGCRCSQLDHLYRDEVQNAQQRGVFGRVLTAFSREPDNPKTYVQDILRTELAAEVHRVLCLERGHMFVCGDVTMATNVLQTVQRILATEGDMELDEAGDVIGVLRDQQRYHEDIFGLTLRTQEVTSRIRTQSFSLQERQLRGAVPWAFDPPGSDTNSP

Mus musculus [7] = test: Inhibition of LPS-induced iNOS activation in BALB/c mouse assessed as plasma nitrate levels at 30 mg/kg administered via oral gavage before LPS challenge measured after 6 to 8 hrs using 2,3-diaminonaphthalene by fluorescence assay relative to control; format: functional
How it was run: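 Male BALB/c mice dosed by oral gavage (90% PEG/5% Tween 80/5% PVP + 0.5% w/v CMC) immediately before LPS (10 mg/kg ip in 0.9% NaCl). Mice killed at 6 h. EDTA plasma analysed for nitrate and drug levels; nitrite measured by DAN fluorescence.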

Row | inhibition (INH) (Cytochrome P450 3A4) [%] | inhibition (INH) (Cytochrome P450 2C19) [%] | Drug uptake (Brain) [%] | Ratio EC50 (Homo sapiens [4]) | Ratio EC50 (Homo sapiens [5]) | inhibition [6] [%] | Compound | Activity (Mus musculus [1]) | EC50 [2] [µM] | ED50 (Mus musculus [3]) [mg/kg] | inhibition in vivo at 30 mg/kg (Mus musculus [7]) [%]
1 | < 50 | < 50 | 2 | – | – | – | O=c1cc(Cn2c(C3CCC3)nc3nccnc32)c2ccc(F)c(F)c2[nH]1 | Non-toxic | > 30 | 13 | –
2 | – | – | – | – | – | – | CC(C)Cc1nc2nccnc2n1Cc1cc(=O)[nH]c2c(F)c(F)ccc12 | – | > 30 | – | –
3 | – | – | – | > 263 | 1.8 | < 50 | CC(C)Cc1nc2ccccc2n1Cc1cc(=O)[nH]c2c(F)c(F)ccc12 | – | – | – | 85
